Reference: ChEMBL document CHEMBL1125563, “Selective, centrally acting serotonin 5-HT2 antagonists. 1. 2- and 6-substituted 1-phenyl-3-(4-piperidinyl)-1H-indoles” (J Med Chem, 1992)

Columns and labels:
[1] = target: T1, Adrenergic receptor alpha-1 (Rattus norvegicus, UniProt P15823+P23944+P43140); assay: Displacement of [3H]prazosin from Alpha-1 adrenergic receptor of whole rat brain membranes; format: cell membranes, Membrane
T1 sequence (P15823 whole entry): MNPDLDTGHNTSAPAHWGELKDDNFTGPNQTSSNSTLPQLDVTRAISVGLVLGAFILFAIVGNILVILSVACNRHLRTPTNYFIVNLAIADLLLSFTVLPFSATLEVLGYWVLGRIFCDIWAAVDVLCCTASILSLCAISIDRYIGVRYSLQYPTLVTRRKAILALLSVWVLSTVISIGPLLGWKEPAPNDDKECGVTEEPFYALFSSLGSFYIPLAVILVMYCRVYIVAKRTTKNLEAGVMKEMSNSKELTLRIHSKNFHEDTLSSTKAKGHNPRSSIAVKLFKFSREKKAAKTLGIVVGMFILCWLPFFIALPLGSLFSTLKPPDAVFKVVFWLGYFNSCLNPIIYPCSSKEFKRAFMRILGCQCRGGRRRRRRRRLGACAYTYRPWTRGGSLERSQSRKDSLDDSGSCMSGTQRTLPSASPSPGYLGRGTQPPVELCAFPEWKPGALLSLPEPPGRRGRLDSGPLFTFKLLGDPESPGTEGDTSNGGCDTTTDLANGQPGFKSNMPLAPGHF
T1 sequence (P23944 whole entry): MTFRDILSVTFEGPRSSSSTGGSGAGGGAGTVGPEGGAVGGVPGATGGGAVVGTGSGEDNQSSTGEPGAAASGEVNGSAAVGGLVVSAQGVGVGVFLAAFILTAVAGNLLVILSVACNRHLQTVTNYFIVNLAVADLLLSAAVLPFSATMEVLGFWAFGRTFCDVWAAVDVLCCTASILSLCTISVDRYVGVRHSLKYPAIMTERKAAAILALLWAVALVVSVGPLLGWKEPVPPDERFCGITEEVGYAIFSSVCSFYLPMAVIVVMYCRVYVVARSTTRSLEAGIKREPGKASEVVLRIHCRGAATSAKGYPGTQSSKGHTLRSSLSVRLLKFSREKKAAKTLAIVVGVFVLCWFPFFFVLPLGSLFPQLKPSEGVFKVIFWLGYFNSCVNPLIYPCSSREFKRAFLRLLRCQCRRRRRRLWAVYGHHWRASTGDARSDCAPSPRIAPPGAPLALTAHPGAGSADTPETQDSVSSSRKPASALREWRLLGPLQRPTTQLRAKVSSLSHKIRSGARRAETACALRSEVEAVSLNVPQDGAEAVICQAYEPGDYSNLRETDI
T1 sequence (P43140 whole entry): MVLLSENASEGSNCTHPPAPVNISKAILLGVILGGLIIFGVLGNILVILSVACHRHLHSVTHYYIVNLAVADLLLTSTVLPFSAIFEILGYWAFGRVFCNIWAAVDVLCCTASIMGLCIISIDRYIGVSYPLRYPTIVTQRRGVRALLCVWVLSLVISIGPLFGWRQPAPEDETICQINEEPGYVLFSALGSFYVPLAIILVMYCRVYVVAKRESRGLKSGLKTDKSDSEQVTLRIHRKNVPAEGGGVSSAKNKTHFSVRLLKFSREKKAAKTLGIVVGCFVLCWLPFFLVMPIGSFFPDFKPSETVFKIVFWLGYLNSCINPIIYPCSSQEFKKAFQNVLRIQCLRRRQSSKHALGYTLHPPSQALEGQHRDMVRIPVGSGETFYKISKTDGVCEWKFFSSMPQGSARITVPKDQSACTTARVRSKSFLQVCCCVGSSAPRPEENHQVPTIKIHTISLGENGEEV
Summary of the method: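 α1 adrenoceptor binding measured as displacement of [3H]prazosin from whole rat brain membranes. Five test-drug concentrations spanning three decades in triplicate, two full curves; IC50 from log concentration-effect curves, logarithmic mean of at least two determinations.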

Mus musculus [2] = species on record: Mus musculus; assay: Compound was evaluated for the inhibition of isolation-induced aggression at a threshold of 180 seconds; format: functional
Summary of the method: (§1)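 Isolated male NMRI mice (3 weeks) trained to attack a nonaggressive intruder of the same strain; only mice with attack latency <25 s included. Pretested just before dosing and 2 h after sc test substance; observation maximum 180 s; at least eight mice per dose.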

Rattus norvegicus [3] = assay: Compound was evaluated for the inhibition of quipazine-induced head twitches after 24 hr (administered perorally); 0.026-0.12; format: functional; conditions: po
Rattus norvegicus [4] = assay: Compound was evaluated for the inhibition of quipazine-induced head twitches after 24 hr (administered subcutaneously); 0.017-0.16; format: functional; conditions: sc
[5] = target: Serotonin 2 (5-HT2) receptor (Rattus norvegicus, UniProt P30994+P08909+P14842); assay: Displacement of [3H]ketanserin from 5-hydroxytryptamine 2 receptor from rat cortical membranes.; format: cell membranes, Membrane
Summary of the method: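 [3H]ketanserin displacement from rat cortical membranes (5-HT2). Five concentrations across three decades in triplicate, two full curves; IC50 estimated on a log-concentration scale, given as logarithmic mean of at least two determinations.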

Rattus norvegicus [6] = assay: Compound was evaluated for the inhibition of quipazine-induced head twitches after 2 h (administered subcutaneously); 0.064-0.18; format: functional; conditions: sc
Mus musculus [7] = species on record: Mus musculus; assay: Compound was evaluated for the inhibition of isolation-induced aggression at a threshold of, 90 seconds; format: functional; summary of the method: as §1
Rattus norvegicus [8] = assay: Compound was evaluated for the inhibition of pergolide-induced reactions after 2 hr (administered subcutaneously); format: functional; conditions: sc
Summary of the method: (§2)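 Male Wistar rats with unilateral 6-OHDA lesions; test drug sc 2 h before pergolide (0.05 µmol/kg sc) to induce contralateral circling. Effect of each dose expressed as percent of mean of control sessions 1 week before and 1 week after, per rat; at least four rats per dose; ED50 by log-probit analysis.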

D(2) dopamine receptor = D(2) dopamine receptor (Rattus norvegicus, UniProt P61169); assay: Displacement of [3H]-spiperone from Dopamine receptor D2 from rat striatal membranes; format: cell membranes, Membrane
Chain of D(2) dopamine receptor (P61169 whole entry): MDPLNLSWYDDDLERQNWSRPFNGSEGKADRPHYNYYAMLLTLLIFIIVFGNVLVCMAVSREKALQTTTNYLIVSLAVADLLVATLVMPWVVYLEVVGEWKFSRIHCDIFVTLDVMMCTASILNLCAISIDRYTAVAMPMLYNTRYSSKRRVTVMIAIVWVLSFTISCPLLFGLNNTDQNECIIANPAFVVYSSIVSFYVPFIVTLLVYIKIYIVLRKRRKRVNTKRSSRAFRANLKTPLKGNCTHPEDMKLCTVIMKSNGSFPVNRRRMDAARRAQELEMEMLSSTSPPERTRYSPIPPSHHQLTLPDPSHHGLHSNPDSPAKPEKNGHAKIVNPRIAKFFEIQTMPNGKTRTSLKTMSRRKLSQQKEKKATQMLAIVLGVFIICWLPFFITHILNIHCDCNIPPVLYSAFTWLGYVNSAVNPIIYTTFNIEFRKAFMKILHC
Summary of the method: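 [3H]spiperone displacement from rat striatal membranes (D2). Five test-drug concentrations over three decades, in triplicate, two full curves; IC50 from log concentration-effect curves, reported as logarithmic mean of at least two determinations.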

Rattus norvegicus [9] = assay: Compound was evaluated for the inhibition of quipazine-induced head twitches after 2 hr (administered subcutaneously); 0.0027-0.073; format: functional; conditions: sc
Rattus norvegicus [10] = assay: Compound was evaluated for the inhibition of quipazine-induced head twitches after 24 hr (administered perorally); 0.017-0.18; format: functional; conditions: po
Rattus norvegicus [11] = assay: Compound was evaluated for the inhibition of quipazine-induced head twitches after 24 hr (administered subcutaneously); 0.0089-0.12; format: functional; conditions: sc
Rattus norvegicus [12] = assay: Compound was evaluated for the inhibition of quipazine-induced head twitches after 24 hr (administered subcutaneously); 0.014-0.066; format: functional; conditions: sc
Mus musculus [13] = species on record: Mus musculus; assay: Compound was evaluated for the inhibition of isolation-induced aggression at a threshold of 180 seconds; 4.4-13; format: functional; summary of the method: as §1
Rattus norvegicus [14] = assay: Compound was evaluated for the inhibition of quipazine-induced head twitches after 24 hr (administered perorally); 0.020-0.078; format: functional; conditions: po
Rattus norvegicus [15] = assay: Compound was evaluated for the inhibition of pergolide-induced reactions after 2 hr (administered subcutaneously); 1.5-8.9; format: functional; conditions: sc; summary of the method: as §2
Mus musculus [16] = species on record: Mus musculus; assay: Compound was evaluated for the inhibition of isolation-induced aggression at a threshold of, 90 seconds; 3.7-9.4; format: functional; summary of the method: as §1
Rattus norvegicus [17] = assay: Compound was evaluated for the inhibition of quipazine-induced head twitches after 2 hr (administered subcutaneously); 0.022-0.056; format: functional; conditions: sc

IC50 [1] [nM] | IC50 [5] [nM] | IC50 (D(2) dopamine receptor) [nM] | Compound | other results
70 | 1.5 |  | CC(C)N1CCN(CCN2CCC(c3cn(-c4ccc(F)cc4)c4cc(Cl)ccc34)CC2)C1=O | ED50 (Mus musculus [2]): 2 µmol/kg; ED50 (Rattus norvegicus [3]): 0.055 µmol/kg; ED50 (Rattus norvegicus [4]): 0.052 µmol/kg; ED50 (Rattus norvegicus [6]): 0.11 µmol/kg; ED50 (Mus musculus [7]): 2.3 µmol/kg; ED50 (Rattus norvegicus [8]): > 17 µmol/kg
33 | 1.7 | 260 | O=C1NCCN1CCN1CCC(c2cn(-c3ccc(F)cc3)c3cc(C(F)(F)F)ccc23)CC1 | 
22 | 2.6 | 38 | Cc1ccc2c(C3CCN(CCNC(=O)N(C)C)CC3)cn(-c3ccc(F)cc3)c2c1 | 
120 | 2 |  | Cc1ccc2c(C3CCN(CCN4CCN(C(C)C)C4=O)CC3)cn(-c3ccccc3)c2c1 | ED50 (Rattus norvegicus [9]): 0.014 µmol/kg; ED50 (Mus musculus [2]): > 11 µmol/kg; ED50 (Rattus norvegicus [10]): 0.056 µmol/kg; ED50 (Rattus norvegicus [11]): 0.032 µmol/kg; ED50 (Mus musculus [7]): > 11 µmol/kg; ED50 (Rattus norvegicus [8]): > 22 µmol/kg
 | 150 |  | Cc1ccc2c(C3CCN(CCN4CCN(C(C)C)C4=O)CC3)cn(-c3cccc(C(F)(F)F)c3)c2c1 | 
34 | 66 | 200 | CC(C)N1CCN(CCN2CCC(c3c[nH]c4cc(Cl)ccc34)CC2)C1=O | 
370 | 2.5 |  | Cc1ccc2c(C3CCN(CCN4CCN(C(C)C)C4=O)CC3)cn(-c3ccccc3F)c2c1 | 
670 | 11 |  | Cc1ccc2c(C3CCN(CCN4CCN(C(C)C)C4=O)CC3)cn(-c3cccc(F)c3)c2c1 | 
13 | 1.3 | 28 | CC(C)N1CCN(CCN2CCC(c3cn(-c4ccc(F)cc4)c4cc(F)ccc34)CC2)C1=O | 
29 | 1.3 | 27 | CN(C)C(=O)NCCN1CCC(c2cn(-c3ccc(F)cc3)c3cc(Cl)ccc23)CC1 | 
9.6 | 1.4 | 56 | O=C1NCCN1CCN1CCC(c2cn(-c3ccc(F)cc3)c3cc(Cl)ccc23)CC1 | 
3.4 |  |  | O=C1NCCN1CCN1CCC(c2cn(-c3ccc(F)cc3)c3ccc(Cl)cc23)CC1 [SERTINDOLE] | ED50 (Rattus norvegicus [12]): 0.03 µmol/kg; ED50 (Mus musculus [13]): 7.5 µmol/kg; ED50 (Rattus norvegicus [14]): 0.039 µmol/kg; ED50 (Rattus norvegicus [15]): 3.7 µmol/kg; ED50 (Mus musculus [16]): 5.9 µmol/kg; ED50 (Rattus norvegicus [17]): 0.035 µmol/kg

Compound | IC50 [1] [nM] | IC50 [5] [nM] | IC50 (D(2) dopamine receptor) [nM] | other results
Cc1c(C2=CCN(CCN3CCNC3=O)CC2)c2ccccc2n1-c1ccc(F)cc1 | 23 | 1.1 | 160 | 
